Assay results published in ChEMBL document CHEMBL1136371, “The design of 8,8-dimethyl[1,6]naphthyridines as potential anticonvulsant agents” (Bioorg Med Chem Lett, 2003).

Assays:
[1] = Plasma clearance was determined; assay type: ADME, organism-based; conditions: rat
[2] = Oral bioavailability at the dose of 2 mg/kg in rat; assay type: ADME, organism-based; conditions: in vivo
Summary of the method: (§1)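 Rat pharmacokinetics after iv and po administration. Oral bioavailability (Fpo) was measured with oral dosing at 2 mg/kg, and blood clearance (CLb) in mL/min/kg.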

Rattus norvegicus [3] = organism: Rattus norvegicus; assay: Compound tested for its ability to protect rat from hindlimb tonic seizures following a shock by using ALLFITrd quo; assay type: functional
Summary of the method: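 Rat supraMES model. Oral doses of 1, 10 and 30 mg/kg. At 4 h post-dose, a single corneal-electrode shock of 180 mA lasting 0.3 s was given. Protection from hindlimb tonic seizures was scored against control, and ED50 was derived by ALLFIT fitting.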

Rattus norvegicus [4] = assay: Anticonvulsant activity by using rat MEST test at 2 mg/kg p.o. 2 hr post-dose; assay type: functional; conditions: route oral
Summary of the method: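 Rat maximal electroshock seizure threshold (MEST) test. Oral dosing at 2 mg/kg, doses as free base; reference anticonvulsant given at 2.5 mg/kg p.o. Seizure threshold read 2 h post-dose as % increase versus vehicle-treated controls. Significance by Litchfield–Wilcoxon analysis.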

Rattus norvegicus [5] = organism: Rattus norvegicus; assay: Binding affinity at [3H]SB-204269 binding site expressed as pKi; assay type: functional
Summary of the method: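 Radioligand binding with [3H]SB-204269, reported as pKi. All determinations run in triplicate.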

[6] = Oral bioavailability in rat; assay type: ADME, organism-based; conditions: in vivo; summary of the method: as §1
[7] = Oral bioavailability; assay type: ADME, organism-based; conditions: rat, in vivo; summary of the method: as §1

SMILES | Log Ki (Rattus norvegicus [5]) | Increase (Rattus norvegicus [4]) | other results
COc1ccc(C(=O)Nc2cnc3c(c2)CN(C)CC3(C)C)cc1F | -7.3 | – | –
COc1ccc(C(=O)Nc2ccc3c(c2)CN(C)CC3)cc1C(F)(F)F | -8.9 | – | bioavailability [6]: 2%
CC(=O)c1ccc2c(c1)[C@H](NC(=O)c1ccc(F)cc1)[C@@H](O)C(C)(C)O2 [CARABERSAT] | – | 120% | ED50 (Rattus norvegicus [3]): 6.3 mg/kg
CN1Cc2cc(NC(=O)c3ccccc3)cnc2C(C)(C)C1 | -6.2 | 3% | –
COc1ccc(C(=O)Nc2cnc3c(c2)CN(C)CC3(C)C)cc1Br | -8.6 | 210% | –
COc1ccc(C(=O)Nc2cnc3c(c2)CN(C)CC3(C)C)cc1C#N | -7.3 | 110% | –
COc1ccc(C(=O)Nc2cnc3c(c2)CN(C)CC3(C)C)cc1Cl | -8.5 | 380% | –

Second part, led by results:

Log Ki (Rattus norvegicus [5]) | SMILES | Increase (Rattus norvegicus [4]) | other results
-8.7 | COc1ccc(C(=O)Nc2cnc3c(c2)CNCC3(C)C)cc1C(F)(F)F | 260% | clearance [1]: 30 mL/min/kg; bioavailability [2]: > 50%; ED50 (Rattus norvegicus [3]): 3.9 mg/kg
-8.4 | CC(C)Oc1ccc(C(=O)Nc2cnc3c(c2)CNCC3(C)C)cc1C(F)(F)F | 15% | –
-8.1 | COc1ccc(C(=O)Nc2cnc3c(c2)CNCC3(C)C)cc1Cl | 260% | –
-8.5 | CCOc1ccc(C(=O)Nc2cnc3c(c2)CN(C)CC3(C)C)cc1C(F)(F)F | 310% | –
-7.2 | COc1ccc(C(=O)Nc2cnc3c(c2)CNCC3(C)C)cc1F | – | –
-8.8 | COc1ccc(C(=O)Nc2cnc3c(c2)CN(C)CC3(C)C)cc1C(F)(F)F | 570% | bioavailability [7]: 20%
-8.6 | CCOc1ccc(C(=O)Nc2cnc3c(c2)CNCC3(C)C)cc1C(F)(F)F | 80% | –
-8.7 | COc1ccc(C(=O)Nc2cnc3c(c2)CNCC3(C)C)cc1Br | 260% | –
